TAAR1 antag: antagonists of human TAAR1; 1.5% of 360,000 active; Q96RJ0; CHO RD-HGA16 TAAR1, Fluo-8 calcium fluorescence, antagonist; inhibition, % at 3 µM;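 active = inhibition above a per-plate cutoff, the mean inhibition of test compounds on that plate plus 3 SD, cut at about 49% in these data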;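 note: 0% = DMSO plus EC80 beta-PEA response and 100% = DMSO alone without agonist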
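Assay system: CHO-derived RD-HGA16 cells stably expressing human TAAR1 plus Gα16. Timing: 140 s kinetic read after compound, 140 s after agonist. Technique: kinetic Fluo-8 calcium fluorescence measurement. Measure: % inhibition of agonist calcium response.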
V1R ag counter: V1a receptor agonism, counter-screen for OXTR agonists; activation, % at 3 µM; CHO-V1R cells, Fluo-8 calcium fluorescence, agonist mode; 0% DMSO, 100% 3 nM vasopressin; P37288; AID 2797; 0.25% of 320,000 active;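 active = activation above the mean activation of all tested compounds plus 3 SD, per screening run, cut at about 20% in these data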;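 note: signal is peak over basal fluorescence ratio across a 100 second FLIPR read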
OXTR agonist: human OXTR agonism. CHO-OTR cells, Fluo-8 calcium fluorescence; normalized: DMSO 0%, oxytocin 100%. activation, % at 3 µM. 0.32% of 320,000 active. AID 2435;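 active = activation above the mean of all tested compounds plus 3 SD, cutoff set per screening run, cut at about 20% in these data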;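 note: peak over basal fluorescence ratio from a 100 s FLIPR kinetic read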
Target sequence (P30559 whole entry, looked up): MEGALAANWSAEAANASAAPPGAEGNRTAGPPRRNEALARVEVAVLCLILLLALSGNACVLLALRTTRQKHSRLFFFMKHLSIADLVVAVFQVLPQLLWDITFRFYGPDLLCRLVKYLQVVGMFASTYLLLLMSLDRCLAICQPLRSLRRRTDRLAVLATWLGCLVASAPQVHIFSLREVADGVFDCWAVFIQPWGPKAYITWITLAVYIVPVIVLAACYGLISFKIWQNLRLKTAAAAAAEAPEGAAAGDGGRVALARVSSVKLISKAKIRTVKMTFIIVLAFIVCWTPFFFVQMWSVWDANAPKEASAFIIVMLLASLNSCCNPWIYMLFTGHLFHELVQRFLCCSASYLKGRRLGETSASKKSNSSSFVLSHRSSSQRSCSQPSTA
TAAR1 ag: agonists of human TAAR1; Q96RJ0; CHO RD-HGA16 TAAR1, Fluo-8 calcium fluorescence; vehicle wells 0%, saturating PEA agonist 100%; activation, % at 3 µM; 0.99% of 360,000 active;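 active = activation above the mean activation of all test compounds in the run plus 3 SD, cut at about 38% in these data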
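Assay system: CHO-derived RD-HGA16 cells with stable Gα16 and human TAAR1; timing: 17-24 h seeding, 75 min 37 °C dye, 30 min RT; read-out: % activation from peak over basal fluorescence ratio, DMSO-to-PEA scaled; measured by: kinetic Fluo-8 calcium fluorescence; benchmarks: low control DMSO, high control PEA (EC100); doses: 3 µM single concentration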
OXTR potentiator: human OXTR potentiation. P30559. CHO-OTR cells, Fluo-8 calcium fluorescence, potentiator mode; 0% = oxytocin EC15, 100% = EC100. activation, % at 3 µM. 0.061% of 320,000 active. AID 2445;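 active = activation above that plate's cutoff, the mean activation of tested compounds plus 3 SD, cut at about 6.6% in these data, passing the limit was not always enough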;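 note: 100% uses oxytocin at 75 nM as the full agonist control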
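System: human OTR in CHO cells / Also added: sub-maximal oxytocin, roughly EC15 / Control set: EC15 oxytocin low, 75 nM oxytocin high / Schedule: 6 min compound pre-incubation at room temperature, 100 s kinetic read / Compound: single-point 3.0 µM / Replication: singlicate / Technique: Fluo-8 calcium dye fluorescence / Read-out basis: % activation of max/min ratio relative to oxytocin controls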
* marks the source's active call; other numbers are inactive results; nt = no result shown. Most compounds without a hit are left out; they make up all but 2.3% or so of the library.

SMILES	TAAR1 antag	V1R ag counter	OXTR agonist	TAAR1 ag	OXTR potentiator
C=CCNC(=O)/C(C#N)=C/c1ccccc1OCc1ccc(C(=O)OC)cc1	49*	0	-1	5	-8
O=C(Nc1ccccc1Cl)c1ccccc1CC(O)(c1ccccc1)c1ccccc1	54*	nt	nt	2	nt
Cc1ccc(S(=O)(=O)N2CC3(O)CN(C(=O)OC(C)C)N(C(=O)OC(C)C)CC3(OC(=O)NCc3ccccc3F)C2)cc1 (stereo not drawn)	60*	nt	nt	9	nt
CCN(CC)c1ccc(S(=O)(=O)N2CCOCC2)cc1NC(=O)COC(=O)/C=C/c1ccco1	54*	nt	nt	10	nt
COc1ccc(C(=O)Nc2ccc(S(=O)(=O)N3CCc4ccccc43)cc2)cc1	51*	7	4	15	-8
COc1ccccc1N1CCN(C(=O)c2cn(Cc3ccccc3)nc2-c2cccnc2)CC1	19	8	10	47*	-2
Clc1ccc(Cn2ncc3c(NCc4ccco4)ncnc32)c(Cl)c1	53*	0	-1	12	-19
CCOC(=O)C1CCCN(C(=O)CCCn2nnnc2CN2CCOCC2)C1 (stereo not drawn)	22	nt	nt	40*	nt
COc1ccccc1-c1noc(CCC(=O)N2CCN(c3cc(C)ccc3C)CC2)n1	56*	nt	nt	8	nt
CCC(=O)c1ccc(OCC(=O)Nc2cccc(S(=O)(=O)N(C)c3ccccc3)c2)cc1	76*	11	11	16	-12
Cc1ccc(-c2cc(C(=O)NCCc3ccc(S(N)(=O)=O)cc3)c3ccccc3n2)cc1	51*	2	1	6	-12
C[C@@H]1CN([C@H](C)CO)C(=O)CCCn2cc(nn2)CO[C@H]1CN(C)S(=O)(=O)c1cn(C)cn1	-7	nt	nt	7	nt
O=C(Nc1nc2ccccc2s1)c1ccc2sc([C@H]3C[C@H](O)[C@@H](CO)O3)nc2c1	50*	nt	nt	10	nt
CC(C)S(=O)(=O)c1csc(C(=O)Nc2ccc(F)cc2)c1N	9	1	0	0	-4
COc1cccc(-c2cc(C(=O)Nc3ccncc3)c3ccccc3n2)c1	39	5	-1	5	-7
CC(C)(C)C(=O)NC(=S)NNC(=O)C(c1ccccc1)c1ccccc1	nt	127*	89*	nt	-9
CC(C)c1ccccc1NC(=O)COC(=O)c1c2c(nc3ccccc13)CCN(Cc1ccccc1)C2	59*	-1	-1	12	-13
COC(=O)C1=C(C)N(Cc2ccccc2C(F)(F)F)C(=NCc2cc(OC)c(OC)c(OC)c2)NC1c1ccccc1C(F)(F)F (stereo not drawn)	-21	nt	nt	-2	nt
Cc1ccccc1OCC(=O)Nc1ccc(N2CCN(C(=O)c3ccco3)CC2)cc1	60*	11	11	16	-15
COc1cc(OC)c(NC(C)C(=O)N2CCCC2)cc1Cl (stereo not drawn)	-42	-1	0	1	2
CC(c1ccccc1C(=O)O)c1cc(F)cc2ccccc12 (stereo not drawn)	11	nt	nt	0	nt
COc1cc(/C=C\C(=O)O)cc(S(=O)(=O)N2CCCCCC2)c1OC	-13	nt	nt	0	nt
CC(=O)c1ccc(NC(=O)Nc2ccc3c(c2)N(C)C(=O)CS3)cc1	76*	12	12	44*	-25
CN[C@@H]1CC[C@H](c2ccc(Cl)c(Cl)c2)c2ccccc21	6	nt	nt	45*	nt
O=C(Nc1cccc(-c2csc(Nc3ccc(Cl)cc3)n2)c1)c1cc([N+](=O)[O-])cc(C(F)(F)F)c1	28	1	-1	10	-10
CCc1cc2c(COC(=O)c3cc(S(=O)(=O)N4CCOCC4)ccc3F)cc(=O)oc2cc1O	48	4	3	6	-5
CCC(C)NC(=O)CSc1ccc(S(=O)(=O)N2CCN(Cc3ccccc3)CC2)cn1 (stereo not drawn)	23	4	7	2	-9
COc1ccccc1/C=C/C(=O)NC(=S)N1CCN(C)CC1	18	nt	nt	4	nt

High-throughput results from PubChem.
